NPY1 pot ag – human NPY-Y1 potentiation or agonism, primary screen; NPY-Y1 expressing cells, potentiator/agonist activation; activation, % at 3.6 µM; 220,000 compounds, 0.37% hits; P25929; in the data active = activation above about 33%, passing the limit was not always enough;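 note: cells stimulated with NPY at EC10 then isoproterenol at EC100; 0% = low agonist plus stimulus and 100% = saturating agonist plus stimulus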
Target sequence (P25929 whole entry, looked up): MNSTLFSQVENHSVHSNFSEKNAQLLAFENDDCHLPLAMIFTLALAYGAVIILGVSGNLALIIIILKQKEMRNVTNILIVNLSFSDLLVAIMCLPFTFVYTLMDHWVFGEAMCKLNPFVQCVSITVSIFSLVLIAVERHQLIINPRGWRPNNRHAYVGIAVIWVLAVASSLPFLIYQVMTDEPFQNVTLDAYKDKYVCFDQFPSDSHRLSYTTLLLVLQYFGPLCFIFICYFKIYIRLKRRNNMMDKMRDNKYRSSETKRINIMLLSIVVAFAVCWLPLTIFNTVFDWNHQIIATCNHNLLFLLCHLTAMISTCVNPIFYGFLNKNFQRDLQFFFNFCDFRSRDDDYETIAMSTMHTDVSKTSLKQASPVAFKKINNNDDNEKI
MT stabilize HCS – stabilizes microtubules in HeLa cells. HeLa tubulin immunostaining HCS, 24 h; share of cells brighter than vehicle mean+2SD. % tubulin-high responders, % at 10 µM. 200,000 compounds, 0.83% hits. AID 2205;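 active = plate Z-score above 3 for both tubulin-high and condensed-nucleus cell shares, with cell loss under 80%, at 10 µM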;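 note: anti alpha tubulin signal scored within the nucleus-defined area of each cell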
NPY-Y2 PAM-ag – human NPY-Y2 potentiation or agonism, primary screen. P49146. cells expressing NPY-Y2, potentiator/agonist read-out. activation, % at 3.6 µM. 220,000 compounds, 0.45% hits. AID 1359; in the data active = activation above about 27%;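 note: cells stimulated with NPY near EC25 plus isoproterenol at EC100; 0% = vehicle plus submaximal agonist and 100% = vehicle plus saturating agonist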
NPY-Y2 antag – blocks the human neuropeptide Y Y2 receptor; 140,000 compounds, 0.99% hits; P49146; inhibition, % at 2.7 µM; NPY-Y2 expressing cells, antagonist mode;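 note: 0% = vehicle with agonist challenge and 100% = reference antagonist with challenge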
NPY Y1 blocker – antagonists of human neuropeptide Y receptor Y1; P25929; HEK293-CNG Y1 cells, membrane potential fluorescence; NPY at EC95, then isoproterenol; inhibition, % at 3.6 µM; 200,000 compounds, 1% hits; AID 1040;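 active = inhibition above the campaign mean inhibition of all tested compounds plus 3 SD, cut at about 20% in these data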;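 note: 0% = DMSO wells given NPY plus isoproterenol and 100% = isoproterenol alone without NPY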
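Benchmarks – high control isoproterenol alone, low control NPY with isoproterenol · Material – HEK293 Y1/CNG channel cell line · Times – dye 3 h, compound 60 min room temperature, stimulation 45 min · Probe or stimulus – NPY (25 nM), isoproterenol (1 µM), Ro 20-1724 (25 µM) · Evaluation – % inhibition of NPY effect · Signal – fluorescence, membrane potential probe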
bCat nuc transl – modulators of beta-catenin nuclear translocation. HeLa beta-catenin nuclear translocation, immunofluorescence imaging. nuclear translocation activity, % at 5 µM. 190,000 compounds, 0.3% hits. AID 1665;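 active = nuclear translocation activity above 50% at 5 µM, with a well cell count of 50 or more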;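 note: per-cell ratio of nuclear to cytoplasmic median beta-catenin stain intensity; plate controls were DMSO negative control for no effect and GSK-3 inhibitor IX positive control for full effect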
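test system = HeLa cells, endogenous beta-catenin | dosing = single 5 µM dose plus 0.02–20 µM confirmation series | times = compound treatment 24 h, 37°C, 5% CO2 | technique = beta-catenin immunofluorescence imaging with DAPI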
NPY-Y1 ant conf – confirmation of human neuropeptide Y receptor Y1 antagonists; shares compounds with NPY Y1 blocker; HEK293-CNG NPY-Y1, membrane potential fluorescence, cAMP; NPY challenge against isoproterenol-raised cAMP; inhibition, % at 3.6 µM; 1,200 compounds, 21% hits; AID 1254; in the data active = inhibition above about 20%;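 note: 0% = vehicle with agonist plus stimulus and 100% = stimulus alone without agonist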
NPY-Y2 antag ct – antagonizes human NPY-Y2, counter-screen to NPY-Y1 antagonists. shares compounds with NPY Y1 blocker. HEK293 NPY-Y2 CNG membrane potential fluorescence, antagonism; cells given NPY, then isoproterenol. inhibition, % at 3.6 µM. 1,200 compounds, 28% hits. AID 1255;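 note: 0% = DMSO with agonist challenge and 100% = reference antagonist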
* marks the source's active call; other numbers are inactive results; . = not tested or not shown. Rows were chosen to be rich in hits. Some 2.6% of all compounds tested hit in one or more screens of this group. Cut-off read from the data, not from the text of the source, unless noted: active = inhibition above about 17%; inactive = the rest.

SMILES	NPY1 pot ag	MT stabilize HCS	NPY-Y2 PAM-ag	NPY-Y2 antag	NPY Y1 blocker	bCat nuc transl	NPY-Y1 ant conf	NPY-Y2 antag ct
CCc1sc(C(=O)Nc2cc(Cl)ccc2N2CCCCC2)cc1C	-5	2	-3	8	21*	.	1	6
CC(C)(C)c1ccc(/C=N/NC(=S)NCc2ccccc2)cc1	10	5	1	3	3	-1	.	.
Cc1nc(N)sc1-c1nnc(SCC(=O)Nc2nccs2)n1C	-14	3	-1	2	7	1	.	.
O=C(NC1CC1)C1CCN(C2CCN(C(=O)c3ccc4cccc(F)c4n3)CC2)CC1	-2	7	10	.	0	0	.	.
c1ccc(-c2nc3cnccn3c2Nc2ccc3c(c2)OCCO3)cc1	-25	3	-1	12	37*	1	5	5
Cc1ccc(-c2nc(CCN3C(=O)c4ccccc4C3=O)cs2)cc1	-33	1	-25	4	25*	0	3	5
COC(=O)c1ccc(/C=N/NC(=O)c2ccccc2Cl)cc1	15	3	-3	6	4	-2	.	.
COc1ccccc1OCC(=O)Nc1cccc(-c2nc3ccccc3o2)c1	-67	3	-27	14	20*	-1	16	10
CN1\C(=C/C=C/C=C/C=[N+](C)C)C(C)(C)c2ccccc21	3	91	-8	.	151*	.	195*	145*
Cn1nc([N+](=O)[O-])nc1Oc1ccc(C(C)(C)C)cc1	-6	3	3	1	2	0	.	.
CC(=O)/C=C1/SC(CC(=O)O)C(=O)N1c1ccccc1 (centres undefined)	-13	4	2	4	3	-1	.	.
O=C(CN1C(=O)C2CC=CCC2C1=O)Nc1nnc(SCc2ccc(Cl)cc2)s1 (centres undefined)	-25	2	-14	15	24*	1	9	10
O=C(O)c1ccccc1N(Cc1ccccc1)C(=O)CO/N=C/c1ccccc1	-31	3	-24	15	22*	0	10	10
COc1ccc(-c2nn(C)c(=O)[nH]2)cc1	17	.	-21	.	.	0	.	.
CCN(CCCNC(=O)c1cn(CC)c2ccc(S(=O)(=O)N(C)C)cc2c1=O)c1cccc(C)c1	-18	1	-18	13	35*	-5	57*	72*
COC(=O)c1ccccc1NC(=O)c1cc(OC)cc(OC)c1	-28	2	-7	4	21*	.	9	12
COc1cccc(-c2nn(C)c3sc(C(=O)N4CCOCC4)cc23)c1	-11	3	4	0	4	-2	.	.
Fc1ccc(Nc2c3c(nc4ccccc24)CCC3)cc1	-26	3	-26	.	23*	-3	18	14
O=S(=O)(NC1=NCCCCC1)c1ccc(Cl)cc1	-6	5	-16	.	-1	-3	.	.
COc1ccc(NC(=S)N2CCCN(Cc3cc(C)ccc3C)C2)cc1	7	1	3	.	-1	-3	.	.
CCC(=O)N1CCN(c2ccccc2NC(=O)c2cccc(C)c2)CC1	-14	3	-8	4	5	1	.	.
Oc1ccc(Nc2nc(-c3ccc4ccccc4c3)cs2)cc1	31	3	25	-5	-11	.	.	.
COc1c(Br)cc([N+](=O)[O-])c(OC)c1C(=O)NC(=O)Nc1nc(C)cc(C)n1	3	.	-11	.	.	-1	.	.
CN(C)S(=O)(=O)c1cccc(-c2nnc3n2CCCCC3)c1	27	.	4	.	.	1	.	.
Cc1ccc(NC(=S)N(CCN(C)C)Cc2cc3cc(C)cc(C)c3[nH]c2=O)cc1	-11	4	-11	7	25*	-5	1	8
SMILES	NPY1 pot ag	MT stabilize HCS	NPY-Y2 PAM-ag	NPY-Y2 antag	NPY Y1 blocker	bCat nuc transl	NPY-Y1 ant conf	NPY-Y2 antag ct
COc1cccc(-c2cc(C(=O)Nc3nc4ccccc4s3)c3ccccc3n2)c1	-135	1	-135	16	31*	-2	26*	38*
Cc1cc(C(=O)OCCN2C(=O)c3ccccc3C2=O)c2ccccc2n1	1	5	-4	5	24*	-1	1	5
CCc1ccc(NC(=O)CSc2nc3ccccc3c(=O)n2CCCN2CCC(C)CC2)cc1	-38	2	-15	.	38*	0	47*	51*
Cc1ccc(C)c(SCc2noc(C(=O)NCC3CCCO3)c2C(=O)O)c1 (centres undefined)	-26	2	-20	10	21*	0	22*	13
Cc1noc(NS(=O)(=O)c2ccc(NC(=O)c3ccc(OC(C)C)cc3)cc2)c1C	14	4	13	.	54*	3	-2	3
Nc1nnn(CC(=O)N/N=C/c2ccc(Cl)cc2Cl)n1	-19	.	11	.	.	-2	.	.
CCOc1cc(S(=O)(=O)NCc2ccc3c(c2)OCO3)c(C)cc1C	-10	2	2	8	7	.	.	.
COC(=O)c1ccccc1NC(=O)N1c2ccccc2Sc2ccccc21	-62	1	-13	2	6	0	.	.
O=C(Nc1cccc(Cl)c1)c1csc(-c2ccccc2)n1	-22	1	-40	16	23*	2	6	8
CN(Cc1c(C(=O)N2CCc3ccccc3C2)nc2ccc(Cl)cn12)C(C1CC1)C1CC1	-14	2	-7	.	25*	-1	14	12
CCOC(=O)C1(CC2CCCCO2)CCN(Cc2cc(F)ccc2-n2cccn2)CC1 (centres undefined)	-2	2	-16	.	25*	1	18	7
NC(=O)CC(NC(=O)Cc1ccc(Cl)cc1)c1ccc(NCc2ccccc2)c([N+](=O)[O-])c1 (centres undefined)	.	.	.	.	.	0	.	.
CCN(CC)CCn1c(=N)n(CC(O)COc2cccc(C)c2)c2ccccc21 (centres undefined)	-48	3	-28	.	55*	-1	44*	41*
O=C(Nc1ccc2c(c1)OCO2)C1CCN(C(=O)c2ccc(Br)cc2)CC1	-8	3	-20	.	33*	0	11	9
Nc1ncnc2c1cnn2C1CCCCC1	-3	.	7	.	.	-7	.	.
CCc1ccc2[nH]c(=O)c(CN(CCN(CC)CC)C(=S)NCc3ccco3)cc2c1	-30	2	-31	.	22*	0	14	14
